We go through one compound from paper PMC3495079 (Biochemistry, 2012).

Molecules are shown by their SMILES.

For one assay, the target named is T1, HsDcpS (Homo sapiens, UniProt Q96C86).
T1 sequence (Q96C86 1-337): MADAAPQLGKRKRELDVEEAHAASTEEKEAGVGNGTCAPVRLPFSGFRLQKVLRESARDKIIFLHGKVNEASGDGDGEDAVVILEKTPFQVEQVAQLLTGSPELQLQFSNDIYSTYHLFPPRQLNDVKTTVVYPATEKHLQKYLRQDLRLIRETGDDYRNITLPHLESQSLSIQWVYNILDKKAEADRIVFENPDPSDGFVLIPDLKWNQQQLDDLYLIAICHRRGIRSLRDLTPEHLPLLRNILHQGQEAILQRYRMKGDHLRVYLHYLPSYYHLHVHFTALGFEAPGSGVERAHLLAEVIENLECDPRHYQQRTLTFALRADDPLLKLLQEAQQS
The assay can be described thus: HPLC analysis of cap analog hydrolysis by recombinant DcpS. The format is biochemical. Conditions: condition (2): 20 °C, pH 7.6; 15 μM substrate; 0.02 μM DcpS; 60 min or 24 h. In short, it runs like this: (§1)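 His-tagged recombinant enzyme was expressed in E. coli and purified by Ni-NTA and gel filtration. Cap analog (15 μM) was preincubated 10 min, then DcpS was added at 0.02 or 0.2 μM. Buffers were Tris/MgAc/(NH4)2SO4 at 37 °C, or Tris/KCl/EDTA/DTT at 20 °C. Aliquots were taken at 5–60 min and 24 h and heat-stopped (97 °C, 2.5 min). Reverse-phase HPLC used a methanol/KH2PO4 gradient with A260 and fluorescence detection. Products were identified by retention time, and % substrate hydrolyzed was recorded.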

The target in another assay is AsDcpS (Ascaris suum, UniProt D3K0N9). The assay can be described thus: HPLC analysis of cap analog hydrolysis by recombinant DcpS. The assay is classed as biochemical, A. suum. The conditions noted are these: condition (2): 20 °C, pH 7.6; 15 μM substrate; 0.02 μM DcpS.
The target in the next assay is T2, CeDcpS (Caenorhabditis elegans, UniProt G5EFS4).
T2 sequence (G5EFS4 1-311): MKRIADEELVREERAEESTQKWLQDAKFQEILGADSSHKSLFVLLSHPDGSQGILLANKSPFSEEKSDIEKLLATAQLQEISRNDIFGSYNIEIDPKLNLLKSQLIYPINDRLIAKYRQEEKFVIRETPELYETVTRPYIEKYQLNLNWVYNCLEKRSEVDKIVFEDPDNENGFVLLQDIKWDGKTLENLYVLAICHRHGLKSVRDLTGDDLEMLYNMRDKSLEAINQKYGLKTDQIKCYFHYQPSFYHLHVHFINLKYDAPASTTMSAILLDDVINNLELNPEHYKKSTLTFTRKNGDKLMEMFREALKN
The assay can be described thus: HPLC analysis of cap analog hydrolysis by recombinant DcpS. The assay is classed as biochemical, C. elegans. The conditions noted are these: condition (2): 20 °C, pH 7.6; 15 μM substrate; 0.02 μM DcpS. In short, it runs like this:
as §1

A further assay concerns the target recombinant CeDcpS. The conditions noted are these: substrate m^7GpppBODIPY; cited from earlier work.

Chain of AsDcpS (D3K0N9 whole entry): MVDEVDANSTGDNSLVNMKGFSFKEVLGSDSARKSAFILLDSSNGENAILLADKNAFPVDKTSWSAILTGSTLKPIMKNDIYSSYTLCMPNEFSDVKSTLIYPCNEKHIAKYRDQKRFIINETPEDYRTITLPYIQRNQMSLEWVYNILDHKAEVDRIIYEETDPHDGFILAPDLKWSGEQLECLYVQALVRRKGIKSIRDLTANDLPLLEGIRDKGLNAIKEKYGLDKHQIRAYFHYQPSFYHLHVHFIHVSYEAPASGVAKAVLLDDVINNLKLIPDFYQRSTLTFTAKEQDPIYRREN

`CN(C)c1nc2c(c(=O)[nH]1)[n+](C)cn2[C@@H]1O[C@H](COP(=O)(O)OP(=O)(O)OP(=O)(O)OC[C@H]2O[C@@H](n3cnc4c(=O)[nH]c(N)nc43)[C@H](O)[C@@H]2O)[C@@H](O)[C@H]1O` [m3^2,2,7GpppG]: the “Hydrolysis by DcpS (HPLC, Figure 3)” value on HsDcpS is recorded as “not observed”; at AsDcpS it was “readily hydrolyze”; on CeDcpS it was “readily hydrolyze”. Besides, the Ki at recombinant CeDcpS was 28 µM.
